In paper PMC3710193 (Journal of immunology (Baltimore, Md. : 1950), 2011):
Where “and” joins values, the source holds several entries; their conditions need not be identical. Identical values can stand only once.

Tests used:
[1] = target: T1, Vβ8.2 NKT TCR (Vα14-Vβ8.2) / CD1d-Ag (Mus musculus, UniProt P11609+Z9CWY5XBV8); test: SPR of Vβ8.2 NKT TCR binding to glycolipid-loaded CD1d; details: for ka / kd: SPR kinetic experiment, 25°C, 1:1 Langmuir model
T1 sequence (P11609 22-305 limits assumed): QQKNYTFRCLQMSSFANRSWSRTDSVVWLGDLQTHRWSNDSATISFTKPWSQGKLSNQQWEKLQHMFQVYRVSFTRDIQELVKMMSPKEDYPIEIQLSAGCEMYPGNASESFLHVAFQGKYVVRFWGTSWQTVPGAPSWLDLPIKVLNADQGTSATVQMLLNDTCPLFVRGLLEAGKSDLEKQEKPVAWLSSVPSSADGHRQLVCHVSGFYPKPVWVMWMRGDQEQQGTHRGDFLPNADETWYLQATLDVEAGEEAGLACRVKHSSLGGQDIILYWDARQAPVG
T1 sequence (P01887 21-119): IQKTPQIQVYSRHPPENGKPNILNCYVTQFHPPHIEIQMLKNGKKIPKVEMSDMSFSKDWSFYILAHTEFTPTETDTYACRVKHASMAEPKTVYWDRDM

Vβ7 NKT TCR / CD1d-Ag = test: SPR of Vβ7 NKT TCR binding to glycolipid-loaded CD1d; set-up: species or system mouse
Summary of the method: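 Refolded mouse Vα14-Vβ7 NKT TCR flowed over glycolipid-loaded mouse CD1d (baculovirus-expressed, BirA/His-tagged) captured on streptavidin chips; CD1d-endogenous lipid surface subtracted. 25°C, HEPES buffer pH 7.4, 150 mM NaCl, 0.005% P20. Kinetics: 300–500 RU, 0.19–25 μM, 50 μl/min for 60 s, 1:1 Langmuir fit, duplicate. Steady-state: 2000 RU, 0.039–40 μM, 5 μl/min for 90 s, one-site fit.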

spleen NKT cells [2] = test: Intracellular cytokine staining for IFN-γ in spleen NKT cells at 8 hours; type: cell-based, C57BL/6 mice; details: highest dose 100 ng/ml, ICS
Summary of the method: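 Splenocytes from C57BL/6 mice (5×10^5/well) were cultured 8 hr with test glycolipid (100, 10, 1 ng/ml), with Golgistop for the final 4 hr. Four replicate wells were pooled per determination. Cells were surface-stained with glycolipid-loaded CD1d tetramer-PE and anti-TCR-β, fixed, permeabilised and stained for intracellular IFN-γ. Mean ± SEM of three experiments, each the mean of duplicate cultures.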

spleen cells = test: Cytometric bead array of 72 hr splenocyte culture supernatants; type: cell-based, C57BL/6 mice; details: 72 hr spleen cell cultures, CBA
Summary of the method: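 C57BL/6 splenocytes (5×10^5/well) pulsed with test glycolipid at 100, 10 or 1 ng/ml and cultured overnight. Medium was then replaced without further glycolipid, and supernatants were harvested at 72 hr. Mean ± SEM of three independent experiments (IL-10: two), each the mean of duplicate cultures.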

spleen NKT cells [3] = test: CFSE proliferation assay of spleen NKT cells; type: cell-based, C57BL/6 mice; details: 72 hr, 100, 10 and 1 ng/ml
NKT cells = test: In vivo stimulation of NKT cells, serum cytokines by cytometric bead array; set-up: species or system mice; details: 1 μg i.p.
Summary of the method: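 Mice received 1 μg test glycolipid i.p. in 200 μL PBS. Serum was collected at 2 and 24 hr, and IFN-γ and IL-4 were quantified by cytometric bead array. Ratio taken as serum IFN-γ at 24 hr over IL-4 at 2 hr. Results combine three independent experiments, 10 mice per group.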

[4] = Vβ7 TCR, SPR kinetic experiment, 25°C, 1:1 Langmuir model

| Kd ([1]; KD(eq), Vβ8.2 TCR, steady-state affinity determined in separate experiment) | NKT TCR affinity relative to CD1d-α-GalCer interaction (fold lower) ([1]; Vβ8.2 NKT TCR) | kd ([1]; Vβ8.2 TCR) | Kd ([1]; affinity (KD(eq)), Vβ8.2 NKT TCR, response at equilibrium) | Structure (SMILES) | ka ([1]; Vβ8.2 TCR) | NKT TCR affinity relative to CD1d-α-GalCer interaction (fold lower) (Vβ7 NKT TCR / CD1d-Ag; Vβ7 NKT TCR) | IFN-γ+ NKT cells (spleen NKT cells [2]) | cytokine amounts, fold lower compared to α-GalCer (spleen cells) | NKT cell proliferation (in words) (spleen NKT cells [3]) | ratio of peak IFN-γ response (24 hours) to peak IL-4 response (2 hours) (NKT cells; serum) | serum IFN-γ production in vivo compared to α-GalCer (NKT cells; serum at 2 and 24 hr) | serum IL-4 production in vivo compared to α-GalCer (NKT cells; serum at 2 and 24 hr) | ka (Vβ7 NKT TCR / CD1d-Ag; [4]) | kd (Vβ7 NKT TCR / CD1d-Ag; [4]) |
| --- | --- | --- | --- | --- | --- | --- | --- | --- | --- | --- | --- | --- | --- | --- |
| ~2000 nM and 2000 nM | approximately 10 fold | 0.29 s⁻¹ and 0.29 ± 0.02 s⁻¹ |  | CCCCCCCCCCCCCCCCCCCCCCCCCC(=O)N[C@@H](CC[C@H]1O[C@H](CO)[C@H](O)[C@H](O)[C@H]1O)[C@H](O)[C@H](O)CCCCCCCCCCCCCC [α-C-GalCer] | 225000 M⁻¹ s⁻¹ and 225000 ± 41000 M⁻¹ s⁻¹ | approximately 10 fold | ~ 12% | 2–5 fold | little difference in the proliferative response | Th1-like bias | lower amounts | lower amounts |  |  |
|  |  | 0.02 s^−1 and 0.02 ± 4.5×10^−4 s^−1 | 300 nM | CCCCCCCCCCCCCCCCCCCCCCCCCC(=O)N[C@@H](CO[C@H]1O[C@H](CO)[C@H](O)[C@H](O)[C@H]1O)[C@H](O)[C@H](O)CCCCCCCCCCCCCC [α-GalCer, α-galactosylceramide, reference compound] | 162000 M⁻¹ s⁻¹ and 162000 ± 9500 M⁻¹ s⁻¹ |  | approximately 25% |  |  |  |  |  | 231000 ± 31500 M⁻¹ s⁻¹ | 0.09 ± 0.003 s⁻¹ |
